Reference: ChEMBL document CHEMBL4038284, “Synthesis of novel quinoline-based 4,5-dihydro-1H-pyrazoles as potential anticancer, antifungal, antibacterial and antiprotozoal agents” (Eur J Med Chem, 2017)
Calls of active or inactive are those of the source. The calls are words filed in the database; no cut-off is given here.

Experiments:
RPMI-8226 = test: Growth inhibition of human RPMI8226 cells at 10 uM incubated for 48 hrs by sulforhodamine B assay; assay type: functional, cell-based
Summary of the method: (§1)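 NCI 60-line panel, single 10 μM dose. Cells were grown in RPMI-1640 with 5% FBS and 2 mM L-glutamine and pre-incubated 24 h before compound addition (DMSO stock). Exposure was 48 h at 37 °C, 5% CO2. Cells were fixed with cold TCA (10% final), stained with 0.4% SRB, bound dye dissolved in 10 mM Tris base, A515 read. Growth was taken relative to time-zero and untreated control plates.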

MCF7 = test: Growth inhibition of human MCF7 cells at 10 uM incubated for 48 hrs by sulforhodamine B assay; assay type: functional, cell-based; summary of the method: as §1
Candida albicans [1] = test: Antifungal activity against Candida albicans ATCC 10231 incubated for 48 hrs under dark condition by broth microdilution method; assay type: functional; settings: ATCC 10231, 48 h
Summary of the method: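 CLSI M27-A3 broth microdilution in RPMI-1640, DMSO ≤1%, compounds at 250-0.98 µg/mL final. Inoculum 1-5 × 10^3 CFU/mL. Incubated 48 h at 30 °C in a moist dark chamber, read at OD405. MIC80 and MIC50 taken from % inhibition dose-response curves (mean ± SEM, triplicate). Amphotericin B was the positive control.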

SK-MEL-2 = test: Growth inhibition of human SK-MEL-2 cells at 10 uM incubated for 48 hrs by sulforhodamine B assay; assay type: functional, cell-based
Summary of the method: (§2)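 NCI-60 single-dose screen at 10 µM for 48 h. Cells were grown in RPMI-1640 with 5% FBS and 2 mM L-glutamine and preincubated 24 h before compound. Time-zero plates were TCA-fixed at compound addition. After exposure, cells were TCA-fixed, stained with SRB and read at 515 nm. Percentage growth was calculated against time-zero and untreated-control absorbances.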

Escherichia coli = test: Antibacterial activity against Escherichia coli ATCC 25922 after 24 hrs by resazurin dye based microdilution assay; assay type: functional; settings: ATCC 25922, 24 h
Summary of the method: (§3)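 MIC taken as the lowest concentration giving visible inhibition and/or by resazurin (1 mg/mL). Gentamicin was the control. Run in duplicate, repeated at least three times.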

T47D = test: Growth inhibition of human T47D cells at 10 uM incubated for 48 hrs by sulforhodamine B assay; assay type: functional, cell-based; summary of the method: as §2
SW-620 = test: Growth inhibition of human SW620 cells at 10 uM incubated for 48 hrs by sulforhodamine B assay; assay type: functional, cell-based; summary of the method: as §2
NCI/ADR-RES = test: Growth inhibition of human NCI/ADR-RES cells at 10 uM incubated for 48 hrs by sulforhodamine B assay; assay type: functional, cell-based; summary of the method: as §1
OVCAR-5 = test: Growth inhibition of human OVCAR5 cells at 10 uM incubated for 48 hrs by sulforhodamine B assay; assay type: functional, cell-based; summary of the method: as §1
SNB-75 = test: Growth inhibition of human SNB75 cells at 10 uM incubated for 48 hrs by sulforhodamine B assay; assay type: functional, cell-based; summary of the method: as §2
Candida albicans [2] = test: Growth inhibition of Candida albicans ATCC 10231 at 15.62 ug/ml incubated for 48 hrs under dark condition by broth microdilution method relative to control; assay type: functional; settings: ATCC 10231, 48 h, read-out: GI
Summary of the method: (§4)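 CLSI M27-A3 broth microdilution in RPMI-1640, DMSO ≤1%. Inoculum 1-5 × 10^3 CFU/mL. Incubated 48 h at 30 °C, dark. % inhibition = 100 − (OD405 test − sterility control)/(OD405 growth control − sterility control), with growth and sterility control wells. Triplicate.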

LOX IMVI = test: Growth inhibition of human LOXIMVI cells at 10 uM incubated for 48 hrs by sulforhodamine B assay; assay type: functional, cell-based; summary of the method: as §1
SK-OV-3 = test: Growth inhibition of human SKOV3 cells at 10 uM incubated for 48 hrs by sulforhodamine B assay; assay type: functional, cell-based; summary of the method: as §2
SF-295 = test: Growth inhibition of human SF295 cells at 10 uM incubated for 48 hrs by sulforhodamine B assay; assay type: functional, cell-based; summary of the method: as §1
NCI-H226 = test: Growth inhibition of human NCI-H226 cells at 10 uM incubated for 48 hrs by sulforhodamine B assay; assay type: functional, cell-based; summary of the method: as §1
Candida albicans [3] = test: Growth inhibition of Candida albicans ATCC 10231 at 31.25 ug/ml incubated for 48 hrs under dark condition by broth microdilution method relative to control; assay type: functional; settings: ATCC 10231, 48 h, read-out: GI; summary of the method: as §4
PC-3 = test: Growth inhibition of human PC3 cells at 10 uM incubated for 48 hrs by sulforhodamine B assay; assay type: functional, cell-based; summary of the method: as §1
Pseudomonas aeruginosa = test: Antibacterial activity against Pseudomonas aeruginosa ATCC 27853 after 24 hrs by resazurin dye based microdilution assay; assay type: functional; settings: ATCC 27853, 24 h; summary of the method: as §3
MDA-MB-435 = test: Growth inhibition of human MDA-MB-435 cells at 10 uM incubated for 48 hrs by sulforhodamine B assay; assay type: functional, cell-based; summary of the method: as §1
A498 = test: Growth inhibition of human A498 cells at 10 uM incubated for 48 hrs by sulforhodamine B assay; assay type: functional, cell-based
Summary of the method: (§5)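 NCI 60-cell-line screen at a single 10 µM dose. Cells in RPMI-1640 with 5% FBS and 2 mM L-glutamine, pre-incubated 24 h, then treated for 48 h at 37 °C. TCA fixation, sulforhodamine B staining, absorbance at 515 nm. Percentage growth calculated against time-zero and untreated controls.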

SF-268 = test: Growth inhibition of human SF268 cells at 10 uM incubated for 48 hrs by sulforhodamine B assay; assay type: functional, cell-based; summary of the method: as §1
Malme-3M = test: Growth inhibition of human MALME-3M cells at 10 uM incubated for 48 hrs by sulforhodamine B assay; assay type: functional, cell-based; summary of the method: as §1
DU-145 = test: Growth inhibition of human DU145 cells at 10 uM incubated for 48 hrs by sulforhodamine B assay; assay type: functional, cell-based; summary of the method: as §5
Staphylococcus aureus [4] = test: Antibacterial activity against vancomycin-intermediate Staphylococcus aureus after 24 hrs by resazurin dye based microdilution assay; assay type: functional; summary of the method: as §3
CCRF-CEM = test: Growth inhibition of human CCRF-CEM cells at 10 uM incubated for 48 hrs by sulforhodamine B assay; assay type: functional, cell-based; summary of the method: as §5
NCI-H23 = test: Growth inhibition of human NCI-H23 cells at 10 uM incubated for 48 hrs by sulforhodamine B assay; assay type: functional, cell-based; summary of the method: as §1
HOP-92 = test: Growth inhibition of human HOP92 cells at 10 uM incubated for 48 hrs by sulforhodamine B assay; assay type: functional, cell-based; summary of the method: as §1
Cryptococcus neoformans [5] = test: Growth inhibition of Cryptococcus neoformans ATCC 32264 at 31.25 ug/ml incubated for 48 hrs under dark condition by broth microdilution method relative to control; assay type: functional; settings: ATCC 32264, 48 h, read-out: GI; summary of the method: as §4
Cryptococcus neoformans [6] = test: Growth inhibition of Cryptococcus neoformans ATCC 32264 at 62.5 ug/ml incubated for 48 hrs under dark condition by broth microdilution method relative to control; assay type: functional; settings: ATCC 32264, 48 h, read-out: GI; summary of the method: as §4
M14 = test: Growth inhibition of human M14 cells at 10 uM incubated for 48 hrs by sulforhodamine B assay; assay type: functional, cell-based; summary of the method: as §1
Staphylococcus aureus [7] = test: Antibacterial activity against methicillin-sensitive Staphylococcus aureus ATCC 25923 after 24 hrs by resazurin dye based microdilution assay; assay type: functional; settings: ATCC 25923, 24 h; summary of the method: as §3
SNB-19 = test: Growth inhibition of human SNB19 cells at 10 uM incubated for 48 hrs by sulforhodamine B assay; assay type: functional, cell-based; summary of the method: as §2
SN12C = test: Growth inhibition of human SN12C cells at 10 uM incubated for 48 hrs by sulforhodamine B assay; assay type: functional, cell-based; summary of the method: as §2

COc1cc(C2=NN(c3ccc(Cl)cc3)C(c3cccc(Nc4ccnc5cc(Cl)ccc45)c3)C2)cc(OC)c1OC (centres undefined)
growth inhibition (GI) (RPMI-8226): inactive
growth inhibition (GI) (MCF7): inactive
MIC50 (Candida albicans [1]): ≥ 250 µg/mL
MIC80 (Candida albicans [1]): ≥ 250 µg/mL
growth inhibition (GI) (SK-MEL-2): inactive
MIC (Escherichia coli): > 1000 µg/mL
growth inhibition (GI) (T47D): inactive
growth inhibition (GI) (SW-620): inactive
growth inhibition (GI) (NCI/ADR-RES): inactive
growth inhibition (GI) (OVCAR-5): inactive
growth inhibition (GI) (SNB-75): inactive
inhibition of growth at 15.62 µg/mL (Candida albicans [2]): 8.02%
growth inhibition (GI) (LOX IMVI): inactive
growth inhibition (GI) (SK-OV-3): inactive
growth inhibition (GI) (SF-295): inactive
growth inhibition (GI) (NCI-H226): inactive
inhibition of growth at 31.25 µg/mL (Candida albicans [3]): 8.05%
growth inhibition (GI) (PC-3): inactive
MIC (Pseudomonas aeruginosa): > 1000 µg/mL
growth inhibition (GI) (MDA-MB-435): inactive
growth inhibition (GI) (A498): inactive
growth inhibition (GI) (SF-268): inactive
growth inhibition (GI) (Malme-3M): inactive
growth inhibition (GI) (DU-145): inactive
MIC (Staphylococcus aureus [4]): > 1000 µg/mL
growth inhibition (GI) (CCRF-CEM): inactive
growth inhibition (GI) (NCI-H23): inactive
growth inhibition (GI) (HOP-92): inactive
inhibition of growth at 31.25 µg/mL (Cryptococcus neoformans [5]): 12.5%
inhibition of growth at 62.5 µg/mL (Cryptococcus neoformans [6]): 17.1%
growth inhibition (GI) (M14): inactive
MIC (Staphylococcus aureus [7]): > 1000 µg/mL
growth inhibition (GI) (SNB-19): inactive
growth inhibition (GI) (SN12C): inactive
